The source of these data is ChEMBL document CHEMBL5032510, “Identification of Novel Fused Heteroaromatics-Based MALT1 Inhibitors by High-Throughput Screening to Treat B Cell Lymphoma” (J Med Chem, 2021).

Series [1] relates to OCI-Ly1. The experiment in a line: Induction of apoptosis in human OCI-Ly1 cells assessed as viable cells at 2 uM measured after 24 hrs by Annexin V-FITC/ Propidium iodide staining based flow cytometry (reference value: 97.8%). The class given is functional. Particulars: read-out: Activity. Background: In flow cytometry, cells or beads pass a laser one at a time.
Series [2] is described as follows: Induction of apoptosis in human HBL1 cells assessed as early apoptotic cells at 5 uM measured after 24 hrs by Annexin V-FITC/ Propidium iodide staining based flow cytometry (reference value: 4.85%). It counts as functional.
Series [3] in a line: Induction of apoptosis in human HBL1 cells assessed as viable cells at 2 uM measured after 24 hrs by Annexin V-FITC/ Propidium iodide staining based flow cytometry (reference value: 88.1%). To be noted: read-out: Activity. The class given is functional.
The nature of series [4]: Induction of apoptosis in human HBL1 cells assessed as early apoptotic cells at 2 uM measured after 24 hrs by Annexin V-FITC/ Propidium iodide staining based flow cytometry (reference value: 4.85%). It counts as functional.
The nature of series [5]: Induction of apoptosis in human HBL1 cells assessed as dead cells at 10 uM measured after 24 hrs by Annexin V-FITC/ Propidium iodide staining based flow cytometry (reference value: 2.32%). The class given is functional.
Series [6] can be described thus: Antiproliferative activity against human HBL1 cells assessed as inhibition of cell growth incubated for 72 hrs by Celltiter-Glo luminescent assay. It counts as functional. Summed up:
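Exponentially growing cells were seeded at 1 × 10⁴ per 100 μL. HBL-1 and TMD8 were kept in RPMI with 10% FBS, 2 mM glutamine and 10 mM HEPES; OCI-LY1 in Iscove's medium with 20% FBS; all at 37 °C and 5% CO2. Cells were exposed to DMSO or 2-fold serial dilutions from 100 μM for 72 h, in triplicate on one plate. CellTiter-Glo luminescence was read after 1 h. Growth inhibition was calculated against control, accounting for initial cell number, and GI50 was fitted.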

Series [7] addresses Nuclear factor NF-kappa-B complex (Homo sapiens) (UniProt Q00653+P19838+Q04206). Nature of the series: Inhibition of NF-kappab signaling in human TMD8 cells assessed as reduction in phosphorylation of IkappaB-alpha at 8 uM preincubated for 30 mins followed by MG-132 addition and measured after 2 hrs by Western blot analysis. It counts as cell-based. Particulars: time 2.5 hrs. The method in brief: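 HBL1, TMD8 and OCI-LY1 cells pretreated 30 min with inhibitor (4 and 8 μM), then given 10 μM proteasome inhibitor MG-132 for 2 h. Lysates (20−75 μg protein) run on SDS-PAGE, blotted to PVDF and probed for RelB, IκBα and phospho-IκBα, with β-actin as loading control; HRP secondary, chemiluminescence detection.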
On the technique in general: A western blot detects proteins with antibodies after separation by electrophoresis.

In series [8] the test system is TMD8. Nature of the series: Induction of apoptosis in human TMD8 cells assessed as viable cells at 2 uM measured after 24 hrs by Annexin V-FITC/ Propidium iodide staining based flow cytometry (reference value: 90.8%). The class given is functional. Particulars: read-out: Activity.
The nature of series [9]: AUC (0 to t) in CD-1 mouse at 1 mg/kg, iv by LC-MS/MS analysis. The class given is ADME, organism-based. Further details: dose 1 mg/kg. Particulars: in vivo. The method in brief:
(§1)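 Compound formulated in 5% DMSO + 5% Tween-80 in 90% saline and given to male ICR (CD-1) mice (n = 9) at 10 mg/kg po, 1 mg/kg ip or 1 mg/kg iv. Blood was drawn via the jugular vein at set time points and held on ice. Plasma was separated by centrifugation and stored at −80 °C before PK parameters were derived.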

The test system of series [10] is OCI-Ly1. Nature of the series: Induction of apoptosis in human OCI-Ly1 cells assessed as late apoptotic cells at 2 uM measured after 24 hrs by Annexin V-FITC/ Propidium iodide staining based flow cytometry (reference value: 0.548%). It counts as functional.
Series [11] deals with TMD8. Nature of the series: Induction of apoptosis in human TMD8 cells assessed as dead cells at 2 uM measured after 24 hrs by Annexin V-FITC/ Propidium iodide staining based flow cytometry (reference value: 0%). The class given is functional.
In series [12] the test system is OCI-Ly1. Nature of the series: Induction of apoptosis in human OCI-Ly1 cells assessed as viable cells at 5 uM measured after 24 hrs by Annexin V-FITC/ Propidium iodide staining based flow cytometry (reference value: 97.8%). The class given is functional. To be noted: read-out: Activity.
For series [13], the system named is OCI-Ly1. Nature of the series: Induction of apoptosis in human OCI-Ly1 cells assessed as early apoptotic cells at 10 uM measured after 24 hrs by Annexin V-FITC/ Propidium iodide staining based flow cytometry (reference value: 1.29%). The class given is functional.
Series [14] can be described thus: Apparent volume of distribution in CD-1 mouse at 1 mg/kg, iv by LC-MS/MS analysis. It counts as ADME, organism-based. Particulars: in vivo, read-out: Vz. Summed up: as §1
Series [15] relates to OCI-Ly1. The experiment in a line: Induction of apoptosis in human OCI-Ly1 cells assessed as dead cells at 5 uM measured after 24 hrs by Annexin V-FITC/ Propidium iodide staining based flow cytometry (reference value: 0.365%). The class given is functional.
Series [16] concerns TMD8. The experiment in a line: Induction of apoptosis in human TMD8 cells assessed as viable cells at 5 uM measured after 24 hrs by Annexin V-FITC/ Propidium iodide staining based flow cytometry (reference value: 90.8%). The class given is functional. To be noted: read-out: Activity.
Series [17] concerns TMD8. The experiment in a line: Induction of apoptosis in human TMD8 cells assessed as early apoptotic cells at 2 uM measured after 24 hrs by Annexin V-FITC/ Propidium iodide staining based flow cytometry (reference value: 6.97%). It counts as functional.
In series [18] the test system is TMD8. Nature of the series: Induction of apoptosis in human TMD8 cells assessed as dead cells at 5 uM measured after 24 hrs by Annexin V-FITC/ Propidium iodide staining based flow cytometry (reference value: 0 %). The class given is functional.
A further series concerns HBL1. The experiment in a line: Induction of apoptosis in human HBL1 cells assessed as increase in cleaved caspase 3 level measured after 12 hrs by Western blot analysis. The class given is functional, cell-based. The method in brief:
(§2)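 HBL1, TMD8 or OCI-LY1 cells were exposed to DMSO or compound for 12 h. Cleaved PARP and caspase-3 were probed by western blot with HRP-conjugated secondary antibodies and chemiluminescent detection. Each lane held 20−75 μg total protein.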

Series [19] can be described thus: MRT (0 to t) in CD-1 mouse at 1 mg/kg, iv by LC-MS/MS analysis. The class given is ADME, organism-based. To be noted: in vivo. The method in brief: (§3)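 Male ICR (CD-1) mice (n = 9). Compound formulated in 5% DMSO + 5% Tween-80 in 90% saline and dosed 10 mg/kg po, 1 mg/kg ip or 1 mg/kg iv. Blood drawn from the jugular vein at set time points and held on ice. Plasma separated by centrifugation and stored at −80 °C before parameter derivation.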

For series [20], the system named is OCI-Ly1. Nature of the series: Induction of apoptosis in human OCI-Ly1 cells assessed as increase in cleaved PARP level at 2 to 5 uM measured after 12 hrs by Western blot analysis. The class given is functional, cell-based. To be noted: dose 2-5 µM. Summed up: as §2
Series [21] has as its system TMD8. The experiment in a line: Antitumor activity against human TMD8 cells xenografted in NCG mouse assessed as tumor growth inhibition at 30 mg/kg/day, ip measured every 2 days for 13 days by caliper method relative to control. It counts as functional. To be noted: 312 h, time 13 day, read-out: TGI.
Series [22] can be described thus: Tmax in CD-1 mouse at 1 mg/kg, ip by LC-MS/MS analysis. The class given is ADME, organism-based. Particulars: in vivo. Summed up:
as §3

A short description of series [23]: Drug concentration in tumor of NCG mouse xenografted with human TMD8 cells at 30 mg/kg/day, ip measured after 13 days. The class given is ADME, organism-based, Neoplasm. To be noted: time 13 day, read-out: Drug uptake. Summed up: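 TMD8 cells (5 × 10⁶) were implanted subcutaneously into the right flank of 6-week-old female NCG mice. At day 10, when tumors were palpable, mice were randomized into groups of eight. Dosing was ip at 30 mg/kg for 13 consecutive days; controls received HPBCD (20% PEG 400) ip. TGI was based on mean tumor weight of treated versus control groups. Intratumoral drug level was measured after 13 days of dosing.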
A general note: In xenograft studies the graft and the host belong to different species.

Each structure is given as a SMILES string. Active and inactive are the calls of the source. No cut-off for these calls is given here.

Chain of Nuclear factor NF-kappa-B complex (Homo sapiens) (P19838 whole entry, looked up): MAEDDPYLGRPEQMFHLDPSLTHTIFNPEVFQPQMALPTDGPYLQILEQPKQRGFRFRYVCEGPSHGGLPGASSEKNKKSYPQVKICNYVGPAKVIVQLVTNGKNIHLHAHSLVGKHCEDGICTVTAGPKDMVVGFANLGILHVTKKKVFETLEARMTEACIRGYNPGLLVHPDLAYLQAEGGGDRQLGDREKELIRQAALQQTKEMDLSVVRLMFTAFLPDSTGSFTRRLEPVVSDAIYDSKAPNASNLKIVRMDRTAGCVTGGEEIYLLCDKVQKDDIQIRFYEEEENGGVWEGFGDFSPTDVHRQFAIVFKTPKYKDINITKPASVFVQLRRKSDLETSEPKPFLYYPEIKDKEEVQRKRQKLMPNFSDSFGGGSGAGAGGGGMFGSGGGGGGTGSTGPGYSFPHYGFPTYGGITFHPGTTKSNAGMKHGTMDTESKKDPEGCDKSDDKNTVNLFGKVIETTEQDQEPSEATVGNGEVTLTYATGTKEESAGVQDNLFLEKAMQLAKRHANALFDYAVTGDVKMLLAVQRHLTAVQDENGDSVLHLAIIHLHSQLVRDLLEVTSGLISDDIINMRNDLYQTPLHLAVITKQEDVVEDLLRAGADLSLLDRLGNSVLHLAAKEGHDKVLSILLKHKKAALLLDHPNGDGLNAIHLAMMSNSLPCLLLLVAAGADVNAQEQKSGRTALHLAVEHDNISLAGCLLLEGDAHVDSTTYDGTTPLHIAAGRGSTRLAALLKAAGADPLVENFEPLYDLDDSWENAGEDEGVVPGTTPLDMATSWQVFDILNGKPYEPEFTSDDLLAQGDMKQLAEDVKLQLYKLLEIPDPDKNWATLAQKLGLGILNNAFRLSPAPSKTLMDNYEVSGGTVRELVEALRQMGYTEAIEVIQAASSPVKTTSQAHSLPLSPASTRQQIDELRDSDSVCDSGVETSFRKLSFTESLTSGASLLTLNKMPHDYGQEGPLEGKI
Chain of Nuclear factor NF-kappa-B complex (Homo sapiens) (Q00653 whole entry, looked up): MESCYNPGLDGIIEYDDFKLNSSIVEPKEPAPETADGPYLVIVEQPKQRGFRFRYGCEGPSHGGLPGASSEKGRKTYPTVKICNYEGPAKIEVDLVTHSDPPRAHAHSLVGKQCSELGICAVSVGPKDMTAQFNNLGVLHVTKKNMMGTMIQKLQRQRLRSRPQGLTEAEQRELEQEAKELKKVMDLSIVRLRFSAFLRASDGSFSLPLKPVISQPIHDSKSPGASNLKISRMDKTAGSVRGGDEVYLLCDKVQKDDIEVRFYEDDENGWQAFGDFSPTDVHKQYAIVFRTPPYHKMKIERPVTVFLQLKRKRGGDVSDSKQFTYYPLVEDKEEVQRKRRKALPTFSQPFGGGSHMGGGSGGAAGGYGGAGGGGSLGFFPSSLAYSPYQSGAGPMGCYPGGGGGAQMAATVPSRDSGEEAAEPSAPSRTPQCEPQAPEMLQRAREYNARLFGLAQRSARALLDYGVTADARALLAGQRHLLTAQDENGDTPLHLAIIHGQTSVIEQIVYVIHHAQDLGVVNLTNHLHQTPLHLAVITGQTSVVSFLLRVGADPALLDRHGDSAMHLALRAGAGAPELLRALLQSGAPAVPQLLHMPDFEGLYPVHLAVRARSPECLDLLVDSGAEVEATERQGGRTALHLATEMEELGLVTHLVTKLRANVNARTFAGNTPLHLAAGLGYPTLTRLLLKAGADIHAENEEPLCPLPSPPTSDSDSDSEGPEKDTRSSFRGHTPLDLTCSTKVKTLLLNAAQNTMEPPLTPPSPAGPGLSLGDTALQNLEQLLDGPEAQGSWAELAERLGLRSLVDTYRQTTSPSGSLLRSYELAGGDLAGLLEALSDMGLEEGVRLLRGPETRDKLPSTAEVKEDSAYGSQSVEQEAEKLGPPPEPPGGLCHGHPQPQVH
Chain of Nuclear factor NF-kappa-B complex (Homo sapiens) (Q04206 whole entry, looked up): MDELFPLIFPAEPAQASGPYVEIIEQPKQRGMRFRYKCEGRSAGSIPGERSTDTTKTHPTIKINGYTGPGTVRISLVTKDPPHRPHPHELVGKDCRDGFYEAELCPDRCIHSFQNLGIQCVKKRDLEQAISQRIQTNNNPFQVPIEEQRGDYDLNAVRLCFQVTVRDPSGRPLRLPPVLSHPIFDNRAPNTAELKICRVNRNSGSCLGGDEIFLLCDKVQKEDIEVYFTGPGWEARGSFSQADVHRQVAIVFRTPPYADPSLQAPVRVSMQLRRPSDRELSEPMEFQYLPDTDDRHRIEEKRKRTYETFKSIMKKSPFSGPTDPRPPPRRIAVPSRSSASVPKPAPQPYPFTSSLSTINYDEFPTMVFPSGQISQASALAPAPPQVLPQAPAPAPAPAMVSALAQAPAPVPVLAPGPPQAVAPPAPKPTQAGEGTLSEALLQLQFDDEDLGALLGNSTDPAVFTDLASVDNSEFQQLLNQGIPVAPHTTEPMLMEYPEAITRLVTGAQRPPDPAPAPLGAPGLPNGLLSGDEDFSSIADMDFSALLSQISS

In general, GI50 refers to the concentration that inhibits growth by half. As a reminder, the AUC(0-t) is exposure summed from dosing to a finite time, without extrapolation to infinity. Read a low AUC(0-t) as low exposure. One may read the MRT last as the average time that molecules of a dose stay in the body. For orientation: Tmax means the time at which the peak concentration occurs. For the molecule `COc1ccc(OC)c(NC(=O)c2sc(=S)n(-c3ccc(C(F)(F)F)cc3)c2NC(=O)CCl)c1`, the viability at 2 µM in the series on OCI-Ly1 [1] stood at 97.4%; in series [3], 85.8%; in the series on TMD8 [8], 89.4%. The Activity came to 42.1% in series [2]; 6.78% in series [4]; 1.04% in [5]; 0.688% in the series on OCI-Ly1 [10]; 0.048% in the series on TMD8 [11]; 2.65% in the series with OCI-Ly1 [13]. Besides, the Activity in the series with OCI-Ly1 [15] was 0.204%; in the series on TMD8 [17], 8%; with TMD8 [18], 0.422%; in the series with HBL1, “Dose-Dependent Effect”. Besides, the GI50 in series [6] turned out to be 1 µM. In addition, in series [7], the inhibition entry was “Active”. The molecule also registered an AUC(0-t) in series [9] of 1010 ng·h/mL. Besides, the viability at 5 µM in the series with OCI-Ly1 [12] was 97.4%; with TMD8 [16], 14.8%. Further, the Vd in series [14] came out at 4.82 L/kg. Besides, in series [19], the mean residence time (MRT last) stood at 5.66 h. Moreover, in the series with OCI-Ly1 [20], the outcome was inactive. In the series with TMD8 [21], the inhibition in vivo at 30 mg/kg/day was found to be 31%. In series [22], the time to peak (Tmax) was found to be 0.35 h. The concentration at 312 h in series [23] came to 1130 ng/g.
